Experimental data published in ChEMBL document CHEMBL4396947, “Synthesis and characterization of novel isoform-selective IP6K1 inhibitors” (Bioorg Med Chem Lett, 2019).

Key:
[1] = target: T1, Inositol hexakisphosphate kinase 1 (Homo sapiens, UniProt Q92551); experiment: Inhibition of IP6K1 (unknown origin) incubated for 30 mins using IP6 as substrate in presence of ATP by ADP-Glo reagent based luminescence assay; conditions: read-out: pIC50 (converted)
How it was run: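 Luminescent ADP-Glo Max format adapted for IP6K, with purified enzyme and ATP at 1 mM, which is consumed as the kinase reaction proceeds. IC50 taken from the resulting inhibition data.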
Target sequence in this assay (Q92551 whole entry): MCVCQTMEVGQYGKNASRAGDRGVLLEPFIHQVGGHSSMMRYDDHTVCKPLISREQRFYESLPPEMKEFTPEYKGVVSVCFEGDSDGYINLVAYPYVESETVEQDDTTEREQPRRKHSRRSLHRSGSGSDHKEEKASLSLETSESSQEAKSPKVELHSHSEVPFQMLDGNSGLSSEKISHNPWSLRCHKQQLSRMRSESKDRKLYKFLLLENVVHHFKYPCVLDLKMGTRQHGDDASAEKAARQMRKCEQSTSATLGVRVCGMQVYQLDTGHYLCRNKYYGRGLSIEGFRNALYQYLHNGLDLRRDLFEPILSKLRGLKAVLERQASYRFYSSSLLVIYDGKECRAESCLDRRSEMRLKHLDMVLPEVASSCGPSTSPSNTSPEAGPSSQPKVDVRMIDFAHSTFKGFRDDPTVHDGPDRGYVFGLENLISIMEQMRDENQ

[2] = target: T1, Inositol hexakisphosphate kinase 1; experiment: Binding affinity to IP6K1 (unknown origin) assessed as change in melting temperature by SYPRO orange dye-based assay
How it was run: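 Thermal shift format. Purified IP6K1 heated across a temperature gradient with the ligand at several concentrations. Binding read as the rise in protein melting temperature, including the maximal Tm shift (TmMax).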
Target sequence in this assay (Q92551 whole entry, looked up): as the sequence (Q92551 whole entry) above

[3] = target: T1, Inositol hexakisphosphate kinase 1; experiment: Binding affinity to IP6K1 (unknown origin) assessed as change in melting temperature at 11.1 uM by SYPRO orange dye based assay
Target sequence in this assay (Q92551 whole entry, looked up): as the sequence (Q92551 whole entry) above

[4] = Half life in human microsomes at 1 uM incubated for 5 to 60 mins in presence of NADPH by LC-MS/MS analysis; assay type: ADME, Microsome
[5] = Half life in mouse microsomes at 1 uM incubated for 5 to 60 mins in presence of NADPH by LC-MS/MS analysis
[6] = Solubility of compound in 2% DMSO by LC-MS/MS analysis; assay type: physicochemical

| IC50 [1] [µM] | Structure (SMILES) | also measured |
| --- | --- | --- |
| 69.2 | COCCNc1nc(NCCCc2c[nH]c3ccccc23)nc2[nH]cnc12 |  |
| > 200 | COCCNc1nc(NCCc2c[nH]c3ccccc23)nc2cc[nH]c12 |  |
| 2.75 | COCCNc1nc(NCCc2c[nH]c3cc(OC)ccc23)nc2[nH]cnc12 | ΔTm [2]: 4.7 °C; ΔTm [3]: 3.6 °C |
| > 200 | COCCNc1nc(NCCc2c[nH]c3ccccc23)nc2c1ncn2C |  |
| 79.4 | COCCNc1nc(NCCc2ccccc2)nc2[nH]cnc12 |  |
| 1.74 | O=c1ccc(CNc2nc(NCCc3c[nH]c4ccccc34)nc3[nH]cnc23)c[nH]1 |  |
| 3.02 | Cc1[nH]c2ccccc2c1CCNc1nc(NCc2ccc(=O)[nH]c2)c2nc[nH]c2n1 |  |
| 46.8 | N#Cc1ccc(CNc2nc(NCCc3c[nH]c4ccccc34)nc3[nH]cnc23)cc1 |  |
| > 200 | O=[N+]([O-])c1ccc(CNc2nc(NCc3cccc(C(F)(F)F)c3)nc3[nH]cnc23)cc1 | ΔTm [2]: 3.3 °C; half-life at 1 µM [4]: 32 min; half-life at 1 µM [5]: 9 min; solubility [6]: Insoluble; ΔTm [3]: 1.8 °C |
| 31.6 | COCCNc1nc(NCCc2cn(C)c3ccccc23)nc2nc[nH]c12 |  |
| > 200 | COCCNc1nc(NCCc2c[nH]cn2)nc2[nH]cnc12 |  |
| 138 | COCCNc1nc(NCCc2c[nH]c3ccc(OC)cc23)nc2[nH]cnc12 |  |
| 93.3 | COCCNc1nc(NCCc2cccc3ccccc23)nc2[nH]cnc12 |  |
| > 200 | COCCNc1nc(N(C)CCc2c[nH]c3ccccc23)nc2nc[nH]c12 |  |
| > 200 | COCCNc1nc(NCCc2c[nH]c3ccccc23)nc2[nH]ccc12 |  |
| > 200 | COCCN(C)c1nc(NCCc2c[nH]c3ccccc23)nc2c1ncn2C |  |
| 31.6 | COCCNc1nc(NCCc2c[nH]c3ccc(O)cc23)nc2[nH]cnc12 |  |
| 1.95 | COCCNc1nc(NCCc2c(C)[nH]c3ccccc23)nc2[nH]cnc12 |  |
| 8.32 | COCCNc1nc(NCCc2c[nH]c3ccccc23)nc2[nH]cnc12 | ΔTm [2]: 4.3 °C; ΔTm [3]: 2.4 °C |
| 10 | O=c1cc(CNc2nc(NCCc3c[nH]c4ccccc34)nc3[nH]cnc23)cc[nH]1 |  |
| 26.9 | COCCNc1nc(NCCc2c[nH]c3ccc(Cl)cc23)nc2[nH]cnc12 |  |
| 11.2 | COCCNc1nc(NCCc2ccccc2OC)nc2[nH]cnc12 |  |
| 151 | c1ccc2c(CCNc3nc(NCc4ccc5nonc5c4)c4nc[nH]c4n3)c[nH]c2c1 |  |
| 89.1 | COCCNc1nc(NCCc2ccc(F)cc2)nc2[nH]cnc12 |  |
| > 200 | FC(F)(F)c1cccc(CNc2nc(NCCc3ccccc3)c3nc[nH]c3n2)c1 |  |
| 117 | COCCNc1nc(NCc2cccc(C(F)(F)F)c2)nc2[nH]cnc12 |  |
| > 200 | FC(F)(F)c1cccc(CNc2nc(NCc3ccccc3)c3nc[nH]c3n2)c1 |  |
| 123 | COCCNc1nc(NCCc2c[nH]c3ccc(C)cc23)nc2[nH]cnc12 |  |
